Bioassay records (PubChem)
This is a sample that favours compounds with a hit; in the whole collection about 3.8% have one here.
KCNQ1 inh: inhibitors of human KCNQ1 potassium channel. CHO-K1 KCNQ1, FluxOR thallium flux fluorescence; active compounds read high. B-score at 10 µM. hit rate 1.3% among 310,000. AID 2642;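 active = compounds whose thallium flux B-score, printed positive for inhibition, exceeds three library SD while starting fluorescence stays within three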;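 note: channel opened by potassium depolarization with thallium stimulus after 20 min compound exposure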
Kir21 inh: inhibitors of mouse Kir2.1 inward-rectifier potassium channel. P35561. hit rate 0.85% among 310,000. HEK293-Kir2.1, FluxOR thallium flux fluorescence; active compounds read low. B-score at 10 µM. AID 1672;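 active = fluorescence ratio B-score at or below minus 3 SD of library scores, with starting-brightness B-score within 2 SD, cut at about -4.2 in these data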;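 note: channel flux triggered by added potassium and thallium sulfate stimulus; B-score of peak minus minimum fluorescence over baseline after thallium stimulus; more negative B-score means stronger Kir2.1 block with less thallium influx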
KCNK3 inh: human KCNK3 channel inhibition, primary screen | O14649 | CHO-KCNK3 thallium flux, FluxOR fluorescence; active compounds read low | B-score at 10 µM | hit rate 0.84% among 340,000;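 active = B-score under library mean minus 4 SD, starting fluorescence ratio at most library mean plus 5 SD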;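 note: more negative B-score means stronger inhibition of thallium flux through KCNK3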
KCNQ1 act: potentiators or activators of human KCNQ1 potassium channel. P51787. CHO-K1 KCNQ1, thallium flux FluxOR fluorescence; active compounds read high. B-score at 10 µM. hit rate 0.35% among 310,000;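 active = fluorescence ratio B-score, a plate-corrected score, at least three library SD, with initial intensity B-score within 5 SD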
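Assay system: CHO-K1 cells stably expressing KCNQ1. Medium: assay buffer for compound exposure, DMSO matched across wells. Timing: 37 °C overnight plating, 90-min dark dye load, 20-min compound pretreatment. Signal: kinetic FluxOR fluorescence, 10 s baseline plus 110 s post-stimulus.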
hERG protect: compounds protecting human hERG from proarrhythmic drug block; Q12809; CHO-hERG, FluxOR thallium flux, dofetilide IC70 present; activation (rescue from dofetilide block), less the hit threshold, % at 10 µM; hit rate 0.51% among 310,000;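 active = activation above the mean of controls blocked by dofetilide plus 5 SD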;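 note: thallium influx through hERG after potassium depolarization seen as dye fluorescence rise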
KCNK9 block: blocks the human KCNK9 two-pore domain potassium channel; hit rate 1.2% among 310,000; Q9NPC2; AID 488922; B-score at 10 µM; HEK293 KCNK9, FluxOR thallium flux fluorescence; active compounds read low;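 active = ratio B-score over 3 SD below the library mean, with starting fluorescence within 5 SD of its mean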;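 note: negative B-score means less thallium flux so channel inhibition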
Target sequence (Q9NPC2 whole entry, looked up, the tested form may be a part): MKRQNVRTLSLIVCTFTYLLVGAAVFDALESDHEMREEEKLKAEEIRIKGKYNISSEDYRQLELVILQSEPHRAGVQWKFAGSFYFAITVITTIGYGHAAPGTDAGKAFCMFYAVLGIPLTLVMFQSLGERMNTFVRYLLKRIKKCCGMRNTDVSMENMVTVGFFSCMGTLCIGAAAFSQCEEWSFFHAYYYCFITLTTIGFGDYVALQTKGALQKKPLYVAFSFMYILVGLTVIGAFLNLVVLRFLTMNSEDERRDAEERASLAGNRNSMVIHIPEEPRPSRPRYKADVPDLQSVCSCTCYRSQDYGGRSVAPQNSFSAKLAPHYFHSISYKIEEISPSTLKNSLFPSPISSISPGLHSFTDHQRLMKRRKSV
Starred values were filed as active, the others as inactive; i = inactive; nt = no result shown.

SMILES	KCNQ1 inh	Kir21 inh	KCNK3 inh	KCNQ1 act	hERG protect	KCNK9 block
C=C(C)CN(CC)C(=O)CSc1ccc(S(=O)(=O)N2CCN(C)CC2)cn1	nt	nt	i	nt	nt	nt
COC(=O)C1=C(C)N=C2SC(C#N)=C(N)N2C1c1cc(OC)c(OC)c(OC)c1 (configuration not stated)	i	0.39	i	i	-5	i
CC(C)(C)C1CCc2c(sc(NC(=O)C3CC=CCC3C(=O)O)c2C#N)C1 (configuration not stated)	i	0.31	i	i	14*	i
Cc1nonc1C1CCCN1Cc1nc(-c2ccccc2Cl)oc1C (configuration not stated)	i	-1.3	i	i	-20	i
CCOC(=O)CC(NC(=O)c1cccs1)c1ccc(OCC)cc1 (configuration not stated)	i	0.95	i	i	8.6*	i
O=C(NNc1c2ccccc2nc2ccccc12)c1cccc(O)c1	i	0.37	i	i	-4	i
Cc1noc(C)c1CSc1nnc2scc(-c3ccc(Cl)cc3)n12	i	-4.4*	i	i	-12	i
CCOC(=O)Cc1nn(Cc2ccc(Cl)cc2)c(=O)c2ccccc12	i	0.81	i	i	-4	i
COc1ccc(-c2cccc(NC(=O)c3ccc4c(c3)OCO4)c2)nn1	i	-0.74	i	i	-8	i
CN(C(=O)c1ccccc1F)C(c1ccccc1)c1ccccc1	i	-7.2*	i	i	-18	i
CC(C)CC(C(=O)NC1CCCC1)N(Cc1ccc2c(c1)OCO2)C(=O)c1snc(C(N)=O)c1N (configuration not stated)	6*	-0.68	i	i	-11	i
O=C(NC(=S)Nc1ccc(Br)cn1)c1cncc(Br)c1	i	-0.77	i	i	0	i
Cc1cccc(NC(=S)NNC(=O)c2cc3c(s2)CCC(C)C3)c1C (configuration not stated)	i	1.3	i	11*	-12	i
CN(CCc1cnn(C)c1)Cc1nc(Cc2ccccc2)no1	i	-0.4	i	i	-11	i
CCN(C(=O)c1cc2c(=O)n3cccc(C)c3nc2n1CCCOC)C1CCCCC1	i	0.73	-11*	i	-14	i
CC(=O)NC12CC3CC(C1)CC(C(=O)N(C)CC(=O)Nc1ccccc1Cl)(C3)C2	i	0.39	i	i	-5	i
CC1CC(=O)Nc2ccccc2N1C(=O)CN1CCN(c2ccccc2)CC1 (configuration not stated)	i	-1.1	i	i	-7	i
O=S1(=O)C=C(Oc2ccc(F)cc2)c2ccccc21	i	0.38	i	i	-7	i
O=C(CSc1ccc(-c2ccc(Br)cc2)nn1)N1CCOCC1	i	-0.1	i	i	5.0*	i
CCOC(=O)c1[nH]c(C=O)c(C(=O)OCC)c1C	i	0.89	i	13*	4.9*	i
COc1ccc2ccccc2c1-c1sc(Nc2ccccc2)n[n+]1-c1ccc(F)cc1	7*	-5.6*	i	i	-27	-7.4*
COc1ccc(-c2oc(NC(=O)CCl)c(C#N)c2-c2ccc(OC)cc2)cc1	i	-0.02	i	i	-3	i
COc1cnc(-c2ccccn2)nc1Oc1ccc(Cl)c2ccccc12	i	1.3	i	i	-4	-8.1*
Cc1ccc(NC(=O)CSc2nc(-c3ccco3)nc3cc(=O)[nH]n23)c(Cl)c1	i	1.8	i	i	-6	i
NC(=S)N=Nc1ccc(O)cc1	nt	nt	i	nt	nt	nt
SMILES	KCNQ1 inh	Kir21 inh	KCNK3 inh	KCNQ1 act	hERG protect	KCNK9 block
O=C1CSC(=S)N1Nc1ccccc1	nt	nt	i	nt	nt	nt
O=C(CSc1ccc2nnc(-c3cccnc3)n2n1)Nc1ccccc1C(F)(F)F	i	-1.7	i	i	-5	i
O=C(O)CSCC(=O)N(Cc1ccccc1)c1nc(-c2ccccc2)c(-c2ccccc2)s1	8*	1.6	i	i	-13	i
CN(C)CCNC(=S)NC1CCCCC1	i	-1.4	i	i	-10	i
CCN(CC)CCn1c(=N)n(CC(O)COc2cccc(C)c2)c2ccccc21 (configuration not stated)	i	-7.9*	i	i	-20	i
COC(=O)c1ccccc1NC(=O)Cn1cnc2c(cnn2-c2ccccc2)c1=O	i	-0.3	i	i	4.8*	i
Cc1cccc(CN2CCN(C(=O)CCc3nnc(C4CCCCC4)o3)CC2)c1	i	-1.4	i	i	-6	i
Cc1cccc(OCC(O)CN2CCNCC2)c1 (configuration not stated)	i	-1.1	i	i	-2	i
CCC1Oc2ccccc2N(CC(=O)NCCN2CCCC2)C1=O (configuration not stated)	i	-0.42	i	i	-6	i
COc1ccc(CNCCC(c2ccc(OC(C)C)cc2)c2ccccc2OC)cc1 (configuration not stated)	9*	-7.4*	i	i	-20	i
O=C(/C=C/c1ccccc1)CC(=O)c1ccccc1O	i	-1.4	i	i	15*	i
S=c1[nH]c(-c2ccc(Cl)cc2)cs1	i	0.01	i	17*	87*	i
CCOC(=O)c1sc(NC(=S)NC(=O)c2ccco2)nc1C	i	1.3	i	9*	8.9*	i
C=CCn1c(SCC(=O)c2ccc(Cl)cc2)nnc1-c1ccc2c(c1)OCO2	i	-5.4*	i	i	-17	i
O=C1CCCc2oc3c(cc(NS(=O)(=O)c4ccc5c6c(cccc46)C(=O)N5)c4ccccc43)c21	i	-1.9	i	i	-26	i
COc1cccc(CN2CCN(S(=O)(=O)c3ccc(Br)cc3)CC2)c1	i	-0.46	-9.7*	i	-3	i
COc1cccc(CC(=O)OCC(=O)NC(=O)c2ccc(OC(F)F)cc2)c1	i	-6.7e-16	i	i	-9	i
C=CCOC(=O)C1=C(C)N=C2SCCC(=O)N2C1c1ccc(OC(=O)c2ccco2)cc1 (configuration not stated)	i	-5*	i	i	-5	i
O=S(=O)(N1CCOCC1)n1c(Cc2ccccc2)nc2ccccc21	i	-4.3*	i	i	-10	i
